This is an account of results in ChEMBL document CHEMBL4706654, “Novel cyanothiouracil and cyanothiocytosine derivatives as concentration-dependent selective inhibitors of U87MG glioblastomas: Adenosine receptor binding and potent PDE4 inhibition” (Eur J Med Chem, 2021).

The subject of data set [1] is U-87 MG. Put plainly: Antiproliferative activity against human U-87 MG cells assessed as cell viability at 50 uM measured after 24 to 48 hrs by MTT assay relative to control. In kind it is functional, U-87MG ATCC. The following applies: time 24-48 hrs, read-out: Activity. The gist of the method: (§1)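 Cells seeded per well 24 h before treatment: HEK293 at 5.10^4, MCF7 at 4.10^4, U87MG at 10^5. Compounds were dissolved in DMSO (less than 1%) and diluted in DMEM, then incubated 24 and 48 h. Cells were washed with D-PBS and given MTT (from a 5 mg/mL stock) for 4 h, dissolved in DMSO, read at 540 nm. % viability = sample/control absorbance ×100. At least three independent experiments.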

Data set [2] deals with 3',5'-cyclic-AMP phosphodiesterase 4B (Homo sapiens, UniProt Q07343). Put plainly: Inhibition of recombinant human PDE4B using […] as substrate measured after 90 mins by colorimetric assay. Put shortly:
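Recombinant human PDE4 was incubated with 0.5 μM 5′-cGMP plus 5′-nucleotidase for 90 min at 30°C. The reaction was stopped with termination buffer for 20 min at room temperature, and released phosphate was read at OD 620 nm. IC50 was determined from 6 inhibitor concentrations. Compound stocks were in DMSO (less than 1%), with at least triplicate runs, mean ± SD.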

Data set [3] has as its system U-87 MG. The data set is described as follows: Antiproliferative activity against human U-87 MG cells assessed as cell viability at 10 uM measured after 24 to 48 hrs by MTT assay relative to control. Type of data set: functional, U-87MG ATCC. As to conditions: time 24-48 hrs, read-out: Activity. The gist of the method: as §1
In general terms: Formazan colour is commonly taken as a measure of viable cells.

Data set [4] deals with U-87 MG. The data set is described as follows: Antiproliferative activity against human U-87 MG cells assessed as cell viability at 100 uM measured after 24 to 48 hrs by MTT assay relative to control. In kind it is functional, U-87MG ATCC. The following applies: time 24-48 hrs, read-out: Activity. Put shortly:
as §1

For data set [5], the target named is Adenosine receptor A2a (Homo sapiens) (UniProt P29274). Put plainly: Displacement of [3H]ZM241385 from recombinant human A2A adenosine receptor expressed in HEK293 cell membranes at 1 uM measured after 60 mins by liquid scintillation counting method relative to control. As to conditions: Membrane. Put shortly: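 HEK293 membranes expressing hA2A (20 μg/tube) were incubated with 15 nM [3H]ZM241385 and 1 μM test compound for 60 min at 25°C in 50 mM Tris-HCl, pH 7.4, 10 mM MgCl2. The reaction was stopped by GF/B filtration, followed by scintillation counting. Read-out was percent inhibition of specific binding.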
Sequence of Adenosine receptor A2a (Homo sapiens) (P29274 whole entry): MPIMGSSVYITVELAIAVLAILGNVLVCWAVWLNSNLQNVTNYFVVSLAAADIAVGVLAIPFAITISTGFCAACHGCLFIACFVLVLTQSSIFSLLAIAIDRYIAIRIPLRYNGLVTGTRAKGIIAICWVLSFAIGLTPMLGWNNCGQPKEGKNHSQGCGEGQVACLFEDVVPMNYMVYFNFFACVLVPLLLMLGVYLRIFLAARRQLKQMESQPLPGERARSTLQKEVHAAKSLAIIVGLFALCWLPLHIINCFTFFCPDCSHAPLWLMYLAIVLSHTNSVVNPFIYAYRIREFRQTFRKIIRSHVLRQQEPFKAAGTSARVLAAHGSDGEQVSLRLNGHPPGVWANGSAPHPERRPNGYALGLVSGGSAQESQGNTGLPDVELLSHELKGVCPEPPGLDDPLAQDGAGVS

The test system of data set [6] is U-87 MG. The data set is described as follows: Antiproliferative activity against human U-87 MG cells assessed as cell viability at 5 uM measured after 24 to 48 hrs by MTT assay relative to control. In kind it is functional, U-87MG ATCC. As to conditions: time 24-48 hrs, read-out: Activity. Put shortly:
as §1

For data set [7], the target named is T1, Adenosine receptor A1 (Homo sapiens) (UniProt P30542).
T1 sequence (whole entry): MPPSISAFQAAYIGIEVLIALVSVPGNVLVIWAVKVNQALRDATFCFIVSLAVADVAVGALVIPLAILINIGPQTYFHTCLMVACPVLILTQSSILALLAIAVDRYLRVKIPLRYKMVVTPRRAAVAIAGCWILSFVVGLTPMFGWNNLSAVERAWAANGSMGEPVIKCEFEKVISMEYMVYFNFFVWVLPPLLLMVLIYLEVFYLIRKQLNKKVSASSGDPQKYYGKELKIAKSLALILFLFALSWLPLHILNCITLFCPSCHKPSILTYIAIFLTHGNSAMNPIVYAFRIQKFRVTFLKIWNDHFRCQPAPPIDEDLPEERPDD
Put plainly: Displacement of [3H]DPCPX from recombinant human A1 adenosine receptor expressed in CHO cell membranes at 1 uM measured after 60 mins by liquid scintillation counting method relative to control. The following applies: Membrane. Put shortly: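 Membranes from CHO cells expressing recombinant hA1 (40 μg/tube) were incubated with 2 nM [3H]DPCPX and test compound at 1 μM in 50 mM Tris-HCl (pH 7.4, 10 mM MgCl2) for 60 min at 25°C. Bound radioligand was separated by GF/B filtration and counted by liquid scintillation. Results are given as percent inhibition of specific binding.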
(Displacement assays read how much labelled ligand stays bound in the presence of the test substance.)

Data set [8] has as its system U-87 MG. Put plainly: Antiproliferative activity against human U-87 MG cells assessed as reduction in cell viability measured after 24 to 48 hrs by MTT assay. Type of data set: functional, cell-based, U-87MG ATCC. Put shortly:
as §1

The subject of data set [9] is MCF7. Put plainly: Antiproliferative activity against human MCF7 cells assessed as reduction in cell viability measured after 24 to 48 hrs by MTT assay. Type of data set: functional, cell-based. Put shortly: as §1
Data set [10] in a line: (§2) Cytotoxicity against HEK293 cells assessed as cell viability at 100 uM measured after 24 to 48 hrs by MTT assay relative to control. In kind it is cell-based. As to conditions: human, HEK293 cells, time 24-48 hrs, read-out: Activity. Put shortly: as §1
The target in data set [11] is T2, Adenosine receptor A2b (Homo sapiens) (UniProt P29275).
T2 sequence (whole entry): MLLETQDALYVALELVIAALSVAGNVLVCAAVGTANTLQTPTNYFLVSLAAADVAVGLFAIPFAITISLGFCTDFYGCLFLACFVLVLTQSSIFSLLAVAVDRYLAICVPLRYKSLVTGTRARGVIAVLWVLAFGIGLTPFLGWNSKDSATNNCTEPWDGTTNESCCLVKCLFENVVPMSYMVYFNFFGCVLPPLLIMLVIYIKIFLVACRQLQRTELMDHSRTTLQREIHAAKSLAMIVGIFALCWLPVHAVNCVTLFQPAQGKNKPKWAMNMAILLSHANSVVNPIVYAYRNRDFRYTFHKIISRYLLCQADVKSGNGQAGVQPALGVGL
Put plainly: Displacement of [3H]ZM241385 from A2B adenosine receptor (unknown origin) at 10 uM measured after 60 mins by liquid scintillation counting method relative to control.

The target of data set [12] is T2, Adenosine receptor A2b (Homo sapiens). The data set is described as follows: Displacement of [3H]ZM241385 from A2B adenosine receptor (unknown origin) at 1 uM measured after 60 mins by liquid scintillation counting method relative to control.
For data set [13], the system named is HEK293. Described as §2. In kind it is cell-based. As to conditions: human, hek293, 100 µM, time 24-48 hrs. The gist of the method: as §1

Sequence of 3',5'-cyclic-AMP phosphodiesterase 4B (Q07343 whole entry): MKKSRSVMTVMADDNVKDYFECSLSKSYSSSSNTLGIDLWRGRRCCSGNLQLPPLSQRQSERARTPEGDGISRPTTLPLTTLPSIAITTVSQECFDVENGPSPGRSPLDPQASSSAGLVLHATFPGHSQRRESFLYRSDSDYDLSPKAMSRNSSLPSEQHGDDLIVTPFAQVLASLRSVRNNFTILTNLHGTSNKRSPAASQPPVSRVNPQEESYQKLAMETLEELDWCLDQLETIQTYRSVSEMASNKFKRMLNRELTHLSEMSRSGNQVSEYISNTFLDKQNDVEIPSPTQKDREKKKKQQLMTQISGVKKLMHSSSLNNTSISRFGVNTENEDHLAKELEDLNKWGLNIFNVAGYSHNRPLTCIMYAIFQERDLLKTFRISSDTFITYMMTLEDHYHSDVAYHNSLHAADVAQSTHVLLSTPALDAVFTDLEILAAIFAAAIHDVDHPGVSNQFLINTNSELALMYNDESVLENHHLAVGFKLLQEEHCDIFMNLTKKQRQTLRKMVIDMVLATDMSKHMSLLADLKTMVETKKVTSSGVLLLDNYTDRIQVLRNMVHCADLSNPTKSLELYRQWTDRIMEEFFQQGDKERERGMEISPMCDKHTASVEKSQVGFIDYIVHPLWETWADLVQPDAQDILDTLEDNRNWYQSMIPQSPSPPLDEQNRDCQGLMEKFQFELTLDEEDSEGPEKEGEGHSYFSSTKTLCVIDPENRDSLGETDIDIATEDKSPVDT

With `Cc1nc(-c2ccc(Cl)cc2)sc1C(=O)CSc1nc(N)c(C#N)c(-c2ccccc2)n1`, the viability at 50 µM in data set [1] is 15.2%. The IC50 in data set [2] amounted to 22.1 µM; in data set [8] it was 11.4 µM; in [9], 25.2 µM. Moreover, the viability at 10 µM in data set [3] came out at 67.9%. The viability at 100 µM in data set [4] is 4.59%; in [10] it was over 50%. Also, the inhibition is -1.4% in data set [5] and 8.7% in data set [7]. In data set [6], the viability at 5 µM came out at 71.1%.

As for `COc1ccc(-c2nc(C)c(C(=O)CSc3nc(N)c(C#N)c(-c4ccc(OC)cc4)n3)s2)cc1`, in data set [1], the viability at 50 µM stood at 13%. For the same compound, the IC50 turned out to be 3.15 µM in data set [2], 1.56 µM in [8] and 24.3 µM in [9]. Also, the results for the inhibition in [11], in data set [12] and in data set [7] were 49%, 18% and 9%, respectively. Also, the viability at 10 µM in data set [3] came out at 28.7%. In addition, in data set [4], the viability at 100 µM stood at 0.26%. Also, the viability at 5 µM in [6] came to 35.6%. In addition, the Activity in data set [13] is listed as over 50%.

Take `COc1ccc(-c2nc(C)c(C(=O)CSc3nc(N)c(C#N)c(-c4ccccc4)n3)s2)cc1`: the viability at 50 µM in data set [1] is 16.5%. In addition, the IC50 was determined as 11.2 µM in data set [2], 8.54 µM in [8] and 72.1 µM in data set [9]. Moreover, in data set [3], the viability at 10 µM was 57.8%. Further, the viability at 100 µM in data set [4] came out at 5.25%. For the same compound, the inhibition in data set [5] was -2.6%; in data set [7], -2.8%. The viability at 5 µM in data set [6] came to 61.8%. Further, in [13], the Activity is on record as over 50%.

Usually IC50 stands for the midpoint of a concentration-inhibition curve. As usually defined, the inhibition is the relative decrease from the control value, in per cent.
